In brackets after ≈: the same amount, converted by molar mass. Activity calls are given as the source filed them.
Legend:
[1] = Cmax in rat at 3 mg/kg, po; format: ADME, organism-based; set-up: dose 3 mg/kg, route oral; details: in vivo
[2] = Plasma protein binding in rat at 3 mg/kg, po; format: ADME, organism-based; set-up: dose 3 mg/kg, route oral; details: read-out: PPB (converted)
[3] = (§1) AUC ( 0 to t) in rat at 3 mg/kg, po; format: ADME, organism-based, Plasma; set-up: dose 3 mg/kg, route oral; details: plasma
[4] = Inhibition of human CYP450 by fluorescence assay; format: ADME
In short: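 Recombinant human CYP1A2, 2C9, 2C19, 2D6 and 3A4 bactosomes (0.1 mg/mL protein) preincubated 10 min at 37 °C in 50 mM potassium phosphate pH 7.4 with test compound (0.1–10 μM, methanol 3–4.5% final) and fluorogenic probe: ethoxyresorufin 0.5 μM (1A2), FCA 50 μM (2C9), BMC 10 μM (2C19), MMC 10 μM (2D6), DEF 1 μM or 7-BQ 25 μM (3A4). NADPH-regenerating system added; fluorescent metabolite read 10 min; rate as % control; IC50 fitted; triplicate.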

[5] = Apparent permeability of the compound; format: ADME; details: not told
In short: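 Artificial membrane permeability: donor holds 10 mM sample in pH 7.05 phosphate buffer with 0.5% hydroxypropylcyclodextrin. Membrane is 1.8% phosphatidylcholine and 1% cholesterol in decane. Donor and acceptor concentrations measured by LCMS after 3 h at room temperature; permeability expressed in nm/s.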

[6] = system: Brain; assay: Brain tissue binding in rat at 3 mg/kg, po; format: ADME, organism-based; set-up: dose 3 mg/kg, route oral; details: in vivo
[7] = Distribution coefficient, log D of the compound; format: physicochemical; details: octanol/water
[8] = molecular target: T1, Glutamate receptor 2 (Homo sapiens, UniProt P42262); assay: Allosteric modulation of human recombinant GluA2 receptor flip isoform expressed in HEK293 cells assessed as potentiation of glutamate-induced calcium influx by Fluo-4/FLIPR method; format: cell-based
In short: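 Stable GluA2 flip (unedited) cell line grown in DMEM/F12 with 10% FBS and seeded to confluence 2-3 days before use. Cells washed in HEPES buffer (pH 7.3) and loaded with 2 μM Fluo-4 AM for 60 min at room temperature. On FLIPR, compound was added 5 min before 100 μM glutamate. pEC50 and asymptotic maximum are relative to the maximal response to cyclothiazide, n ≥ 3.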

[9] = system: Rattus norvegicus; assay: Cognitive enhancing effect in Wistar rat assessed as reversal of scopolamine-induced amnesic deficit at 10 to 30 mg/kg, ip by passive avoidance test
[10] = molecular target: T1, Glutamate receptor 2; assay: Allosteric modulation of human recombinant GluA2 receptor flip isoform expressed in HEK293 cells assessed as potentiation of glutamate-induced calcium influx by Fluo-4/FLIPR method relative to cyclothiazide; format: cell-based
In short: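 Stable GluA2 flip (unedited) cells seeded to confluence 2-3 days before assay; washed in HEPES buffer (145 NaCl, 5 KCl, 2 CaCl2, 1 MgCl2, 5.5 glucose, pH 7.3), loaded with 2 μM Fluo4-AM 60 min at room temperature. FLIPR dual addition: compound 5 min before 100 μM glutamate; fluorescence rise expressed against maximal cyclothiazide response, fitted pEC50 and Asym max; n ≥ 3.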

[11] = system: Brain; assay: Drug level in Lister Hooded rat assessed per gram of tissue at 150 mg/kg, ip; format: ADME, organism-based; set-up: dose 150 mg/kg, route intraperitoneal; details: in vivo
In short: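 Male Lister Hooded rats pretreated 30 min before the maximal electroshock threshold test with compound or saline vehicle; picrotoxin served as positive control. Corneal current applied, CC50 about 60-70 mA, 0.1 ms. Brain levels measured in satellite rats sampled immediately after testing.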

[12] = system: Rattus norvegicus; assay: Neurotoxicity in Lister Hooded rat assessed proconvulsant effect at 150 mg/kg, ip by MEST test; format: toxicity, organism-based; set-up: dose 150 mg/kg, route intraperitoneal; details: in vivo
In short: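 Male Lister Hooded rats pretreated with compound, saline vehicle or picrotoxin 30 min before corneal electroshock (CC50 about 60–70 mA, 0.1 ms); tonic and tonic-clonic seizure threshold scored; brain concentrations taken from satellite rats sampled right after testing.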

[13] = Kinetic solubility of the compound in phosphate buffered saline of pH 7.4; format: physicochemical
In short: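 Kinetic solubility: 10 mM DMSO stock, 5 μL diluted to 100 μL with pH 7.4 phosphate-buffered saline, equilibrated 1 h at room temperature, filtered, filtrate quantified by calibrated flow-injection chemiluminescent nitrogen detection.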

[14] = in vivo; details: rat, brain and blood, po, 3 mg/kg
[15] = Clearance in rat at 3 mg/kg, po; format: ADME, organism-based; set-up: dose 3 mg/kg, route oral; details: in vivo
In short: (§2)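 Rats dosed orally at 3 mg/kg; blood sampled via the hepatic portal vein and heart. Estimated clearance derived from in vivo hepatic extraction, taking rat liver blood flow as 85 (mL/min)/kg.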

[16] = molecular target: Cytochrome P450 2D6 (Homo sapiens, UniProt P10635); assay: Inhibition of human CYP2D6 by fluorescence assay; format: ADME
In short: (§3)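 Recombinant human CYP bactosomes (0.1 mg/mL) in 50 mM potassium phosphate pH 7.4, preincubated 10 min at 37 °C with test compound (0.1-10 μM, 7 concentrations) and fluorogenic substrate. Substrates: ethoxyresorufin 0.5 μM (1A2), FCA 50 μM (2C9), BMC 10 μM (2C19), MMC 10 μM (2D6), DEF 1 μM or 7-BQ 25 μM (3A4). Reaction started with NADPH regenerating system; metabolite formation read over 10 min. IC50 from percent of control rate; miconazole control; triplicate.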

[17] = system: Rattus norvegicus; assay: as §1; format: ADME, organism-based, Plasma; set-up: dose 3 mg/kg, route oral; details: in vivo
[18] = system: Brain; assay: Drug level in Lister Hooded rat assessed per gram of tissue at 0.3 mg/kg, ip; format: ADME, organism-based; set-up: dose 0.3 mg/kg, route intraperitoneal; details: in vivo
In short: (§4)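 Male Lister Hooded rats (n = 9-12/group) tested for reversal of a 24 h delay-induced deficit in novel object recognition. Significant doses flagged. Brain concentrations measured in the study animals at the end of the test.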

[19] = molecular target: Cytochrome P450 3A4 (Homo sapiens, UniProt P08684); assay: Inhibition of human CYP3A4 by fluorescence assay; format: ADME; in short: as §3
[20] = system: Brain; assay: Drug level in Lister Hooded rat assessed per gram of tissue at 1 mg/kg, ip; format: ADME, organism-based; set-up: dose 1 mg/kg, route intraperitoneal; details: in vivo; in short: as §4
[21] = system: Rattus norvegicus; assay: Cognitive enhancing effect in Wistar rat assessed as reversal of scopolamine-induced amnesic deficit at 30 mg/kg, ip by passive avoidance test
[22] = molecular target: T2, Cytochrome P450 1A2 (Homo sapiens, UniProt P05177); assay: Inhibition of human CYP1A2 by fluorescence assay; format: ADME; in short: as §3
T2 sequence (P05177 whole entry): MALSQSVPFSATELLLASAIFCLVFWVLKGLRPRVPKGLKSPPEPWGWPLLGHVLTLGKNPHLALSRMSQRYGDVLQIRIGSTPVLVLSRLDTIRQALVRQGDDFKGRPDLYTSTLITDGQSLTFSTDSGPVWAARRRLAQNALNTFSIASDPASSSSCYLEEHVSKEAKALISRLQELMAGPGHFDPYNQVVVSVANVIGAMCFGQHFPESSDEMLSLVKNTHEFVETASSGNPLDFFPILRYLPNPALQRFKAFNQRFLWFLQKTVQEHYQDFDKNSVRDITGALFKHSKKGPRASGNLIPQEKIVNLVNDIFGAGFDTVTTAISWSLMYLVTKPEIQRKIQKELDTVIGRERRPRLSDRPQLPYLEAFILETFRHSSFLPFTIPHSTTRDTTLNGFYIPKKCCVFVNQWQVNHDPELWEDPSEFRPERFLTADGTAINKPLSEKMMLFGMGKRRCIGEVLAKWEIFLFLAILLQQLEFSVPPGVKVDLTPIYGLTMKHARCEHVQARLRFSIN

[23] = molecular target: Cytochrome P450 2C19 (Homo sapiens, UniProt P33261); assay: Inhibition of human CYP2C19 by fluorescence assay; format: ADME; in short: as §3
[24] = molecular target: Cytochrome P450 2C9 (Homo sapiens, UniProt P11712); assay: Inhibition of human CYP2C9 by fluorescence assay; format: ADME; in short: as §3
[25] = system: Brain; assay: Drug level in Lister Hooded rat assessed per gram of tissue at 10 mg/kg, ip; format: ADME, organism-based; set-up: dose 10 mg/kg, route intraperitoneal; details: in vivo; in short: as §4
[26] = system: Brain; assay: Drug level in Lister Hooded rat assessed per gram of tissue at 3 mg/kg, ip; format: ADME, organism-based; set-up: dose 3 mg/kg, route intraperitoneal; details: in vivo; in short: as §4
[27] = AUC (0 to t) in rat blood at 3 mg/kg, po; format: ADME, organism-based; set-up: dose 3 mg/kg, route oral; details: whole blood
[28] = Cmax in rat blood at 3 mg/kg, po; format: ADME, organism-based; set-up: dose 3 mg/kg, route oral; details: whole blood
[29] = Blood Clearance in rat at 3 mg/kg, po; format: ADME, organism-based; set-up: dose 3 mg/kg, route oral; details: whole blood; in short: as §2
[30] = Distribution coefficient, log D of the compound at pH 7.4; format: physicochemical; details: octanol/water

Chain of Cytochrome P450 2C19 (P33261 whole entry): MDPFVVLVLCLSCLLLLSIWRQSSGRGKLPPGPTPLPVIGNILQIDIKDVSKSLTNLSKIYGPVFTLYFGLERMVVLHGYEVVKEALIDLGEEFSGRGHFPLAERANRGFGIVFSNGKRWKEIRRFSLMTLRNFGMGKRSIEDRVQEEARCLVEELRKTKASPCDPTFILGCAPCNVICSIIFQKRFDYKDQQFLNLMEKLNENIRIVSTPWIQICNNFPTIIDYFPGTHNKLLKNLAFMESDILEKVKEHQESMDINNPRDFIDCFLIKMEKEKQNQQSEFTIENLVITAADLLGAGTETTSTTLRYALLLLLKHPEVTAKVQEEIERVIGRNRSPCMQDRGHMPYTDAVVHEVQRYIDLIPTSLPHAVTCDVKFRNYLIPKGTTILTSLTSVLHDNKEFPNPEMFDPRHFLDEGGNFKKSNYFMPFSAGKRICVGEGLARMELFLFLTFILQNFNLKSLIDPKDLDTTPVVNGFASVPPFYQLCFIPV
Chain of Cytochrome P450 3A4 (P08684 whole entry): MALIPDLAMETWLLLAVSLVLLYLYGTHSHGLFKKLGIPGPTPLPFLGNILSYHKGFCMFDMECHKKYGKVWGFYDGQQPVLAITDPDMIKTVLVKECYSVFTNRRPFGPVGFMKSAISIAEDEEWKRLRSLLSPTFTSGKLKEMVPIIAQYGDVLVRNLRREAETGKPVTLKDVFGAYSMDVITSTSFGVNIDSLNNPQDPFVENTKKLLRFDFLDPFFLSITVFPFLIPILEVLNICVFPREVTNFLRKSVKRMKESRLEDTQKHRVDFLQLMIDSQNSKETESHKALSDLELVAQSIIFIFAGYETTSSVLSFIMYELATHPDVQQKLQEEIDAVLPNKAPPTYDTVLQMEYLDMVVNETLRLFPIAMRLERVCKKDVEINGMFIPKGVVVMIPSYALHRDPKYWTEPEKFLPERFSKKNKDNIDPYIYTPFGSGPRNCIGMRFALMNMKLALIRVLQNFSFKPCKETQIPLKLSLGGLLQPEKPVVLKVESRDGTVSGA
Chain of Cytochrome P450 2D6 (P10635 whole entry): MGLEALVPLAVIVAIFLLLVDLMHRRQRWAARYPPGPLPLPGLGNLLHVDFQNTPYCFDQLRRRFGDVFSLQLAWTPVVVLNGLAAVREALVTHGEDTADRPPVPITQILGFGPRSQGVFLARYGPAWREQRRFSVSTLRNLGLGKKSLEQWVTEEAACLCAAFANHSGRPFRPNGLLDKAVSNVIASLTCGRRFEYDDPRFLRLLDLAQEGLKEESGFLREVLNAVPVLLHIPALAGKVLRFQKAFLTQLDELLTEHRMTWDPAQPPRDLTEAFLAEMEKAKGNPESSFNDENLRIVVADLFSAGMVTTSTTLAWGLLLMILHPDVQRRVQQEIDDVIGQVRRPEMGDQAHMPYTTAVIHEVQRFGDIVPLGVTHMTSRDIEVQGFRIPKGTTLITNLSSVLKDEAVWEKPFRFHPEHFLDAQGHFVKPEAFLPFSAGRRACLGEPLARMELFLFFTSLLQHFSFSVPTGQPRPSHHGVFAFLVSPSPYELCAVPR
T1 sequence (P42262 whole entry, canonical isoform): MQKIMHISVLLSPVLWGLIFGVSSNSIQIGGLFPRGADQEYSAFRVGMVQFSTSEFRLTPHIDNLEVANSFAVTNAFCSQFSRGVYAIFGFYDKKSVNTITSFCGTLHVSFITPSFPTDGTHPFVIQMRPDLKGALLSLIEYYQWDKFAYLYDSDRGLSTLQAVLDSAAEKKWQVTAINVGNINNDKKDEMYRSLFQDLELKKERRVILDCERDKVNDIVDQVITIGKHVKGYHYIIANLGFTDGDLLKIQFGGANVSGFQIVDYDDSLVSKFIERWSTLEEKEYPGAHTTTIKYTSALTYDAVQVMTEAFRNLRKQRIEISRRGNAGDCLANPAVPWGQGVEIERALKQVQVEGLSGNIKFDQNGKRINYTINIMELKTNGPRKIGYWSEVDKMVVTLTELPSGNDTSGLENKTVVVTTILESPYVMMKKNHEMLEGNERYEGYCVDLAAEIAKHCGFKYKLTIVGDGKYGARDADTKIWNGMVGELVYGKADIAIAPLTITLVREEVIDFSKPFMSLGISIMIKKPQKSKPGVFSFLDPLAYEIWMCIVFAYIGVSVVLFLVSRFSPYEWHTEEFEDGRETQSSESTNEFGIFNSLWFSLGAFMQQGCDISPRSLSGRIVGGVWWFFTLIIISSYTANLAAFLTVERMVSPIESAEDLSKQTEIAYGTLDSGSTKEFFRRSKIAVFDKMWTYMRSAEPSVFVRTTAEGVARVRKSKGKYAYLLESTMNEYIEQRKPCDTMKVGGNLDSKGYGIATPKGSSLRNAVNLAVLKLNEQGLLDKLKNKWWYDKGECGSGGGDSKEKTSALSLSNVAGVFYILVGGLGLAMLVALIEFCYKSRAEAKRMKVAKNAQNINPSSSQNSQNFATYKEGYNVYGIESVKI
Chain of Cytochrome P450 2C9 (P11712 whole entry): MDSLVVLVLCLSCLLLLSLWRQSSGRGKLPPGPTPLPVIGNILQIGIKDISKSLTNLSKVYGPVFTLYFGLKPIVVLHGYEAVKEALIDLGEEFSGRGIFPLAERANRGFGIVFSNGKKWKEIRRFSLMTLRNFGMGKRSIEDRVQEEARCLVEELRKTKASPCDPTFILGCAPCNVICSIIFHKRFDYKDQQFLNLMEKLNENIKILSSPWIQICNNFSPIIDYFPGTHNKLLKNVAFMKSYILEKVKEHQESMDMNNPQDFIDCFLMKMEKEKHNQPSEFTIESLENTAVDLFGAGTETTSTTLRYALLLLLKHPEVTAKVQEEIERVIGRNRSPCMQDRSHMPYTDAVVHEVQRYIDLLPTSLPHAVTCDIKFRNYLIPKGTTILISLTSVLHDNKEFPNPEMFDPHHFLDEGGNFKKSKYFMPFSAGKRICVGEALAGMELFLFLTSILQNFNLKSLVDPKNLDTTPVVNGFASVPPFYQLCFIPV

Cmax [1] [ng/mL] | fraction unbound [2] | Papp [5] [×10⁻⁶ cm/s] | Brain tissue binding (% bound) [6] [%] | logD [7] | EC50 [8] [µM] | Activity [10] [%] | Drug uptake [11] [ng/g] | solubility kinetic [13] [µg/mL] | Kp [14] | IC50 [16] [µM] | IC50 [19] [µM] | IC50 [22] [µM] | IC50 [23] [µM] | IC50 [24] [µM] | AUC(0-t) [27] [ng·h/mL] | Cmax [28] [ng/mL] | CL/F [29] [mL/min/kg] | logD [30] | Structure (SMILES) | Activity [12] | also measured
586 | 0.026 | 45.5 | 96.8 | 3.1 | > 20 | 81 | 7168 | 123 (≈ 324 µM) | 1.2 | – | – | – | – | – | – | – | – | – | O=C(c1ccc(-n2nc(C(F)(F)F)c3c2CCCC3)cc1)N1CCOCC1 | Non-toxic | AUC(0-t) [3]: 1980 ng·h/mL; IC50 [4]: > 10 µM; Activity [9]: inactive; CL/F [15]: 14 mL/min/kg
50 | 0.048 | – | 98.2 | 3 | 25.1 | 94 | – | 138 (≈ 409 µM) | 1.3 | 6 | – | – | – | – | – | – | – | – | CN(C)C(=O)c1ccc(-n2nc(C(F)(F)F)c3c2CCCC3)cc1 | – | AUC [17]: 78 ng·h/mL
– | 0.064 | 47 | 96.3 | – | 20 | 120 | 8988 | 207 (≈ 516 µM) | – | > 10 | > 10 | > 10 | > 10 | > 10 | 481 | 76 | 22 | 2.5 | O=C1CCCN1Cc1c(F)cc(-n2nc(C(F)(F)F)c3c2CCOC3)cc1F | Non-toxic | Drug uptake [18]: 22 ng/g; Drug uptake [20]: 79 ng/g; Activity [21]: Active; Drug uptake [25]: 1413 ng/g; Drug uptake [26]: 386 ng/g
197 | 0.021 | 33.5 | 99.2 | 2.5 | 7.94 | 112 | 5074 | 103 (≈ 276 µM) | 1.6 | – | – | – | – | – | – | – | – | – | CS(=O)(=O)NCc1ccc(-n2nc(C(F)(F)F)c3c2CCCC3)cc1 | Non-toxic | AUC(0-t) [3]: 416 ng·h/mL; IC50 [4]: > 10 µM; CL/F [15]: 43 mL/min/kg
– | 0.16 | 47 | 87.9 | – | 10 | 138 | – | 215 (≈ 588 µM) | – | > 8 | > 8 | > 8 | > 8 | > 8 | 972 | 808 | 41 | 2.4 | O=C1CCCN1Cc1ccc(-n2nc(C(F)(F)F)c3c2CCOC3)cc1 | – | –
– | 0.142 | 43 | 63 | – | 39.8 | 102 | – | 93 (≈ 246 µM) | – | > 10 | > 10 | > 10 | > 10 | > 10 | 294 | 131 | 22 | 2 | CN1CCc2c(C(F)(F)F)nn(-c3ccc(CN4CCCC4=O)cc3)c2C1 | – | –
– | 0.137 | 49.5 | 88.4 | – | > 20 | 81 | 22525 | 192 (≈ 526 µM) | – | > 10 | > 10 | > 10 | > 10 | > 10 | 1330 | 551 | 6 | 2.4 | O=C(c1ccc(-n2nc(C(F)(F)F)c3c2CCOC3)cc1)N1CCCC1 | Non-toxic | Drug uptake [20]: 228 ng/g; Drug uptake [25]: 2609 ng/g; Drug uptake [26]: 983 ng/g; Activity [9]: Active
– | 0.067 | 49 | 95.5 | – | 100 | 75 | – | 104 (≈ 285 µM) | – | > 10 | > 10 | > 10 | > 10 | > 10 | 733 | 225 | 13 | 2.6 | O=C(c1ccc(-n2nc(C(F)(F)F)c3c2COCC3)cc1)N1CCCC1 | – | –

Source: ChEMBL document CHEMBL1649062, “Integration of lead optimization with crystallography for a membrane-bound ion channel target: discovery of a new class of AMPA receptor positive allosteric modulators” (J Med Chem, 2011)
